# Assay outcomes (PubChem BioAssay)
# CDK5 inh – CDK5/p35 (human) kinase inhibition | Q00535+Q15078 | Recombinant CDK5/p35, ADP-Glo luminescence, 60 min | inhibition, % at 10 µM | 330,000 tested, 0.01% active;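 active = highest replicate inhibition of at least 50% and at least 75% of replicates reaching 50%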;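 note: plate controls were DMSO neutral control for no effect and GW8510 at 10 µM for full effect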
# Target sequence (Q00535 whole entry, looked up): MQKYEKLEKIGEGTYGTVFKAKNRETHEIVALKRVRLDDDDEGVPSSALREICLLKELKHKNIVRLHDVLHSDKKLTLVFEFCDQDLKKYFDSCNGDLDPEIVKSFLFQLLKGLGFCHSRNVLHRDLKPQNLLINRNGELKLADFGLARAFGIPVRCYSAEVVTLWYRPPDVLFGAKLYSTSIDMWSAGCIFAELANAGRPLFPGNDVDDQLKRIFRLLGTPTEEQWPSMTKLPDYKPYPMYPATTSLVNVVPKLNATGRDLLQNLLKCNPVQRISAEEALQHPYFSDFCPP
# Target sequence (Q15078 whole entry, looked up): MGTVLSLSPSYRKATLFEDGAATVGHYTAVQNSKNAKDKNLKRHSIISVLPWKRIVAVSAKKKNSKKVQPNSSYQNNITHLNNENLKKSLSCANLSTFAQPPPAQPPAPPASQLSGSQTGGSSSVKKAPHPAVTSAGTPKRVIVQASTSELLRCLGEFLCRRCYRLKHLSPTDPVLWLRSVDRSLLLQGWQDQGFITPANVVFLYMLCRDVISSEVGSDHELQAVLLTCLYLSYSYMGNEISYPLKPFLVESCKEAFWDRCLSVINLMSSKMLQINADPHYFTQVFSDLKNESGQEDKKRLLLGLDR
# Dyrk1A ADPGlo – inhibitors of rat Dyrk1A kinase; Q63470; ADP-Glo luminescence, NFATc1 peptide; inhibition, % at 12.5 µM; 310,000 tested, 0.43% active; in the data active = inhibition above about 50%;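 note: plate controls were vehicle with enzyme for no effect and no enzyme for full effect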
# GSK3 alpha inh – human GSK-3 alpha kinase inhibition; AID 2650; ADP-Glo luminescence, 60 min; 320,000 tested, 0.1% active; P49840; inhibition, % at 10 µM;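 active = more than half of replicates show inhibition above 20%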;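 note: GST-tagged GSK-3 alpha with peptide substrate and 25 µM ATP; 0% = DMSO neutral wells and 100% = GW8510 positive control wells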
# STK33 inh – blocks human STK33 kinase activity. purified STK33, MBP phosphorylation, ADP-Glo luminescence. inhibition, % at 10 µM. 320,000 tested, 0.073% active;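 active = inhibition at or above 25%, using the most active replicate where run in duplicate; inactive = inhibition below 25%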
# GSK3B inh – inhibitors of human GSK3beta kinase; P49841; GST-GSK3beta kinase, ADP-Glo luminescence, 60 min; active compounds read low; activity score (negative = inhibition), % at 10 µM; 300,000 tested, 0.038% active; AID 2097;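 active = more than half of replicate wells score below -50%, meaning over 50% inhibition versus plate controls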;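 note: 0% = median DMSO wells and -100% = median GW8510 positive control wells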
#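 Test system: GST-tagged human GSK3beta kinase, cell-free; evaluation: activity score scaled between in-plate DMSO and GW8510 controls; measured by: ADP-Glo luminescence; incubation: 60 min reaction, RT; benchmarks: DMSO and 20 µM GW8510; reagent: peptide substrate plus 25 µM ATP (final); medium: Tris/MgCl2 kinase buffer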
# Dyrk1A artifact – ADP-Glo luciferase interference, Dyrk1A counter-screen; shares compounds with Dyrk1A ADPGlo; AC50, µM (highest dose often 12 µM), without a hit: at the top dose activity change, negative = inhibition; ADP-Glo luciferase artifact assay, no Dyrk1A, luminescence; AID 588348; 1,300 tested, under 10 active;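 active = fitted half-maximal dose AC50 no more than ten times the top valid tested dose, with luminescence dropping as dose rises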
# * = called active by the depositor; nt = not tested or not shown. Many of the other results were omitted from the sample, so hits are more common in it than they were.
SMILES,CDK5 inh,Dyrk1A ADPGlo,GSK3 alpha inh,STK33 inh,GSK3B inh,Dyrk1A artifact
Oc1ccc(Nc2nc(-c3ccccc3)nc3ccccc23)cc1,0.3,85.5*,-1.0,2.3,-0.2,7.6%
COc1ccc(/C=C/C(=O)Nc2cccc(C(C)=O)c2)cc1,-1.6,56.2*,-3.4,1.9,1.4,6.5%
COc1ccc(CCNC(=O)CSc2nnc(-c3ccco3)c(-c3ccco3)n2)cc1OC,nt,nt,0.8,0.5,4.1,nt
Cc1cccc(Cl)c1OCCCCn1ccnc1,0.7,56.2*,5.2,2.8,1.3,10.9%
Cc1ccc2[nH]c3c(Cl)ncnc3c2c1,0.5,16.9,-2.0,2.9,3.2,nt
COc1ccccc1C1CCN(C(=O)C2CCCCC2)CC1,-0.3,2.1,-2.2,-1.9,2.1,nt
CCCCCCCCCCOC(=O)Cn1c(COc2ccccc2)[n+](C)c2ccccc21,0.7,-1.4,23.1,11.0,-18.9,nt
CCN(CC)CCNc1ccc(C)c2sc3ccc(O)cc3c(=O)c12,0.8,39.9,nt,nt,nt,nt
CCCN1CCN(c2ncnc3scc(C4COc5ccccc5O4)c23)CC1 (stereo not drawn),0.6,56.8*,7.1,3.5,-3.5,8.5%
N#Cc1c(N)n(C2OC(CO)C(O)C2O)c2ncnc(N)c12 (stereo not drawn),57.1*,95.5*,nt,nt,nt,9.0%
COc1cc(O)c2c(=O)c3c(O)ccc(O)c3oc2c1,2.5,68.2*,nt,nt,nt,11.3%
COc1ccc2c(c1)CC/C(=C\C=C\c1ccccc1OC)C2=O,0.3,-0.6,-5.0,0.7,-2.8,nt
Cc1ccc(CCNC(=O)C2CCN(S(=O)(=O)c3cccc4nonc34)CC2)cc1,-0.1,56.9*,-0.7,-1.7,14.2,11.2%
CN1CCN(C2=C(Cl)C(=O)c3ccccc3C2=O)CC1,1.8,56.5*,nt,nt,nt,7.5%
CCCOc1ccc(/C=N/NC(=O)CN2CCCCC2)cc1,-0.3,70.7*,2.6,-1.7,-3.8,9.9%
O=c1[nH]c(/C=C2\C=Nc3ccccc32)c(O)n1Cc1ccccc1F,-1.2,0.9,-1.4,-1.8,0.2,nt
O=C(Nc1ccc(F)cc1)C(=O)c1c(O)[nH]c2ccc([N+](=O)[O-])cc12,10.1,56.5*,-0.6,0.7,-2.8,7.4%
O=C(O)c1[nH]c2ccc(Cl)cc2c1CCN1C(=O)c2ccccc2C1=O,-0.6,66.3*,0.5,-1.0,2.4,12.4%
C=CCOC(=O)C1=C(C)NC(=O)NC1c1ccc(N(C)C)cc1 (stereo not drawn),0.3,nt,-1.9,-0.1,1.4,nt
COc1ccc2c(c1)[nH]c1c(Cl)ncnc12,3.4,64.9*,nt,nt,-9.5,11.4%
Cc1nnc2c3ccccc3c(-c3cccs3)nn12,-0.8,60.4*,nt,nt,-15.2,7.4%
NC(CC(=O)O)c1ccc(Br)cc1 (stereo not drawn),-0.8,-0.3,0.7,1.6,0.6,nt
Cc1cccc(NC(=O)CN2CCN(C(=O)c3cccc(-n4cnnn4)c3)CC2)c1C,0.7,-4.6,-5.8,-0.6,nt,nt
O=C(O)c1cccc2c1-c1ccccc1/C2=N\Nc1ccccc1,-1.2,7.2,-1.0,-1.8,1.2,nt
COC(=O)[C@]1(CC(C)C)N[C@H](c2ccc(-c3cccc(Cl)c3)cc2)[C@@H]2C(=O)N(C)C(=O)[C@@H]21,1.0,55.8*,-2.2,1.5,-0.9,8.6%
SMILES,CDK5 inh,Dyrk1A ADPGlo,GSK3 alpha inh,STK33 inh,GSK3B inh,Dyrk1A artifact
Cc1nc2c(ccc3nc(NC(=O)Cc4ccccc4)sc32)s1,1.2,67.6*,4.5,15.2,-6.9,6.0%
Nc1nc(Nc2ccccc2)nc2ccccc12,6.1,56.4*,9.3,7.3,-8.9,3.8%
Cc1ccc2c(c1)cc1c(=O)n(CC(=O)N3CCCC3)nc(C)n12,0.8,4.2,2.0,1.3,1.7,nt
COc1ccccc1C1CCN(c2cc(O)ccc2[N+](=O)[O-])CC1,1.1,53.5*,6.0,4.8,-0.6,9.9%
CC/C(C)=N/Oc1nc(C)cc(C)n1,1.7,0.0,-2.3,-1.3,2.4,nt
COc1cc(C(=O)Nc2cccc(-c3nncn3C)c2)cc(OC)c1OC,1.4,76.7*,-0.3,5.8,1.6,9.6%
O=C1c2ccccc2S(=O)(=O)N1Cc1nnc(-c2ccccc2Br)o1,0.1,59.1*,nt,nt,-0.1,8.9%
O=C(Cc1c(F)cccc1Cl)Nc1nc2ccccc2s1,2.3,51.4*,0.2,4.7,0.0,5.8%
CCOc1ccc(NC(=S)N(CCc2c(C)[nH]c3ccc(C)cc23)Cc2cccnc2)cc1,-0.4,-3.0,-0.8,1.7,-2.1,nt
O=C(O)c1cccc2c1/C(=N/O)c1ccccc1-2,-2.9,81.3*,2.3,4.5,0.5,8.6%
CC[C@@](C)(NS(=O)(=O)OCC(Cl)(Cl)Cl)c1ccccc1,2.2,56.8*,-0.1,0.1,0.0,6.3%
O=C(O)CCCNc1ccc(S(=O)(=O)N2CCCCC2)cc1,-0.3,29.8,-1.3,0.1,2.2,nt
CCn1c(=O)c(C(=O)CN(C)CC(=O)Nc2ccccc2Br)c(N)n(Cc2ccccc2)c1=O,-0.3,-1.2,nt,nt,nt,nt
O=C1NC(=S)SC1=Cc1ccc(F)cc1,1.6,83.5*,nt,nt,nt,11.3%
NC1=NC(=O)C(=Cc2ccccc2)S1,1.9,7.9,nt,nt,nt,nt
O=C(NCc1ccc(F)cc1)C1CCN(c2cnccn2)CC1,0.4,-1.6,0.6,-0.6,0.8,nt
CCCCSCCCNC(=O)c1ccc(CS(=O)(=O)c2ccccc2OC)o1,1.0,-0.7,-0.5,-0.9,0.7,nt
Cc1ccc(Nc2cc(C)c3c(O)cccc3n2)cc1C,2.4,39.2,-0.9,4.0,-2.8,nt
Cc1nc(SCC(=O)NCC2CCCO2)c2c3c(sc2n1)CCCC3 (stereo not drawn),0.5,7.7,-3.6,0.4,nt,nt
O=C1C(Cl)=C(N2CCC(C(=O)O)CC2)C(=O)c2ccccc21,0.9,61.0*,10.2,0.3,-2.0,11.0%
CCOC(=O)c1sc(NN=C(C(=O)OC)C(=O)OC)c(C(=O)OCC)c1C,2.7,1.4,-0.7,-0.1,3.6,nt
CCCc1nc2c(=O)n(C)c(=O)nc-2n(C)n1,0.4,64.6*,nt,nt,nt,6.2%
O=C(CNC(=O)N1CC(=O)Nc2ccccc21)Nc1cccc(F)c1,-1.8,-2.9,-4.1,-3.1,-1.6,nt
CNC(=O)c1cc2c(s1)-c1ccccc1CC2,0.7,52.8*,5.2,3.9,-1.5,10.2%
O=S(=O)(NCc1ccccc1)c1ccc(-n2cccn2)cc1,0.3,-4.8,nt,-0.5,-0.3,nt
SMILES,CDK5 inh,Dyrk1A ADPGlo,GSK3 alpha inh,STK33 inh,GSK3B inh,Dyrk1A artifact
O=C(/C=C/c1ccccc1)Nc1cccc(C(=O)NC2CC2)c1,0.3,62.6*,nt,nt,nt,8.1%
COc1ccc(C(=O)NCC(=O)NCC(=O)OCC(=O)C(C)(C)C)cc1,1.2,2.8,-1.1,0.3,-1.7,nt
CCCn1cnc2scc(-c3ccc(OC)cc3)c2c1=O,0.5,60.1*,9.2,1.5,-2.7,3.1%
Cc1nc(NC(=O)c2ccccc2)sc1-c1csc(NCc2ccccc2)n1,0.0,5.3,2.6,-1.8,-3.7,nt
Nc1ncnc2c1ncn2C1O[C@H](CO)[C@@H](O)[C@@H]1O (stereo partly drawn),1.5,15.3,0.3,2.7,nt,nt
COc1cc(-c2cc(=O)c3c(O)c(OC)c(OC)c(O)c3o2)ccc1O,4.5,79.9*,42.2,46.2*,-26.3,7.5%
